Measurements as given in ChEMBL document CHEMBL1134545, “Design, synthesis, DNA binding, and biological evaluation of water-soluble hybrid molecules containing two pyrazole analogues of the alkylating cyclopropylpyrroloindole (CPI) subunit of the antitumor agent CC-1065 and polypyrrole minor groove binders” (J Med Chem, 2001).
≈ marks a conversion by molar mass, not a printed value.

Assays:
MOLT-4 = assay: In vitro antitumor activity against Human T-lymphoblast (Molt/4) cell lines.; format: functional, cell-based
Procedure, shortened: (§1)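 Cells seeded at 250 000-300 000 cells/mL and exposed to a range of compound concentrations. Incubation for 2-3 days at 37 °C, followed by Coulter counter cell counts. IC50 is the concentration that lowers cell number by 50%. Reported as mean ± SE from dose-response curves of at least three independent experiments.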

CCRF-CEM = assay: In vitro antitumor activity against Human T-lymphoblast (CEM) cell lines.; format: functional, cell-based; procedure, shortened: as §1
L1210 [1] = assay: In vitro antitumor activity against Murine leukemia (L1210) cell lines.; format: functional, cell-based; conditions: Mus musculus; procedure, shortened: as §1
Daudi = assay: In vitro antitumor activity against Human B-lymphoblast (Daudi) cell lines.; format: functional, cell-based; procedure, shortened: as §1
FM3A = assay: In vitro antitumor activity against Murine mammary carcinoma (FM3A) cell lines.; format: functional, cell-based; conditions: Mus musculus; procedure, shortened: as §1
E6SM [2] = assay: Antiviral activity against herpes simplex virus-1 TK-KOS ACV (HSV-1) in E6SM cell cultures; format: functional; conditions: Homo sapiens
Procedure, shortened: (§2)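 Confluent E6SM cells, grown in MEM with 10% inactivated FCS, 2 mM L-glutamine and 0.3% NaHCO3, inoculated with 100 CCID50 per well. After 1 or 2 h, residual virus removed. Cells then incubated in MEM with 2% FCS and varying compound concentrations for 3 days. MIC is the concentration reducing virus-induced cytopathicity by 50% versus untreated control, read when control CPE complete.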

E6SM [3] = assay: Minimum cytotoxic concentration required to cause a microscopically detectable alteration of normal cell morphology; format: functional; conditions: Homo sapiens
Procedure, shortened: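 E6SM cell cultures exposed to compound for the same duration as the antiviral assays. Cells examined under a microscope. MCC is the lowest concentration causing detectable alteration of normal cell morphology.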

E6SM [4] = assay: Antiviral activity against herpes simplex virus-1 KOS (HSV-1) in E6SM cell cultures; format: functional; conditions: Homo sapiens; procedure, shortened: as §2
E6SM [5] = assay: Antiviral activity against herpes simplex virus-1 TK-VMW 1837 (HSV-1) in E6SM cell cultures; format: functional; conditions: Homo sapiens; procedure, shortened: as §2
E6SM [6] = assay: Antiviral activity against herpes simplex virus-2 G (HSV-2) in E6SM cell cultures; format: functional; conditions: Homo sapiens
Procedure, shortened: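 Confluent E6SM cells (MEM, 10% inactivated FCS) were infected with HSV-2 strain G at 100 CCID50 per well. After 1 or 2 h, residual virus was removed and the cells were incubated in MEM with 2% FCS and varying compound concentrations. MIC is the concentration reducing cytopathicity by 50%, recorded when control infected cultures reached full CPE (3 days).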

E6SM [7] = assay: Antiviral activity against […] in E6SM cell cultures; format: functional; conditions: Homo sapiens
Procedure, shortened: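 E6SM cells grown in MEM with 10% inactivated FCS, 2 mM L-glutamine and 0.3% NaHCO3, infected, then treated with varying compound concentrations. MIC is the concentration reducing virus-induced cytopathogenicity by 50%, recorded once CPE reached completion in untreated infected controls.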

E6SM [8] = assay: Antiviral activity against Vaccinia virus in E6SM cell cultures; format: functional; conditions: Homo sapiens; procedure, shortened: as §2
L1210 [9] = assay: Cytotoxicity against L1210 leukemia cells; format: functional, cell-based; conditions: Mus musculus; procedure, shortened: as §1

| SMILES | IC50 (MOLT-4) [nM] | IC50 (CCRF-CEM) [nM] | IC50 (L1210 [1]) [nM] | IC50 (Daudi) [nM] | IC50 (FM3A) [nM] | MIC (E6SM [2]) [µg/mL] | MCC (E6SM [3]) [µg/mL] | MIC (E6SM [4]) [µg/mL] | MIC (E6SM [5]) [µg/mL] | MIC (E6SM [6]) [µg/mL] | MIC (E6SM [7]) [µg/mL] | MIC (E6SM [8]) [µg/mL] | IC50 (L1210 [9]) [nM] |
| --- | --- | --- | --- | --- | --- | --- | --- | --- | --- | --- | --- | --- | --- |
| Cc1n[nH]c2c(O)cc3c(c12)C(CCl)CN3C(=O)c1cc(C(=O)Nc2cc(C(=O)Nc3cc(C(=O)NCCC(=N)N)n(C)c3)n(C)c2)n(C)n1 (stereo not given) | 45 | 39 | 19 | 22 | 190 |  |  |  |  |  |  |  |  |
| Nc1nc2c(ncn2COCCO)c(=O)[nH]1 [ACYCLOVIR] |  |  |  |  |  | 48 (≈ 213 µM) | > 400 | 0.077 (≈ 0.342 µM) | 0.384 (≈ 1.71 µM) | 0.077 (≈ 0.342 µM) | > 400 |  |  |
| O=c1[nH]c(=O)n([C@H]2C[C@H](O)[C@@H](CO)O2)cc1/C=C/Br [BRIVUDINE] |  |  |  |  |  | 240 (≈ 720 µM) | > 400 | 0.015 (≈ 0.045 µM) | 0.128 (≈ 0.384 µM) | 240 (≈ 720 µM) | > 400 | 0.077 (≈ 0.231 µM) |  |
| Cc1n[nH]c2c(O)cc3c(c12)C(CCl)CN3C(=O)c1cc(C(=O)Nc2cc(C(=O)NCCC(=N)N)n(C)c2)n(C)n1 (stereo not given) | 340 | 230 | 58 | 150 | 1600 |  |  |  |  |  |  |  |  |
| Cn1cc(NC(=O)c2cc(NC(=O)c3cc(NC(=O)c4cc(C(=O)N5CC(CCl)c6c5cc(O)c5c6cnn5Cc5ccccc5)nn4C)cn3C)cn2C)cc1C(=O)NCCC(=N)N (stereo not given) | 310 | 400 | 400 | 100 | 19300 |  |  |  |  |  |  |  |  |
| Nc1nc2c(ncn2COC(CO)CO)c(=O)[nH]1 [GANCICLOVIR] |  |  |  |  |  | 1.92 (≈ 7.52 µM) | > 100 | 0.004 (≈ 0.0157 µM) | 0.019 (≈ 0.0744 µM) | 0.004 (≈ 0.0157 µM) | > 100 |  |  |
| NC(=O)c1ncn([C@@H]2O[C@H](CO)[C@@H](O)[C@H]2O)n1 [RIBAVIRIN] |  |  |  |  |  | 240 (≈ 983 µM) | > 400 | 240 (≈ 983 µM) | 240 (≈ 983 µM) | 48 (≈ 197 µM) | 48 (≈ 197 µM) | 16 (≈ 65.5 µM) |  |
| Cc1n[nH]c2c(O)cc3c(c12)C(CCl)CN3C(=O)c1cc(C(=O)Nc2cc(C(=O)Nc3cc(C(=O)Nc4cc(C(=O)NCCC(=N)N)n(C)c4)n(C)c3)n(C)c2)n(C)n1.Cl (stereo not given) | 17 | 71 | 7.4 | 8.8 | 31 | > 0.16 | 0.8 | > 0.16 | > 0.16 | 0.16 | > 0.16 | 0.019 |  |
| Cn1cc(NC(=O)c2cc(NC(=O)c3cc(C(=O)N4CC(CCl)c5c4cc(O)c4c5cnn4Cc4ccccc4)nn3C)cn2C)cc1C(=O)NCCC(=N)N (stereo not given) | 160 | 210 | 600 | 38 | 5600 |  |  |  |  |  |  |  |  |
| Cc1n[nH]c2c(O)cc3c(c12)C(CCl)CN3C(=O)OC(C)(C)C (stereo not given) | 1740 | 1260 | 520 | 680 | 1400 | > 1.6 | 8 | > 1.6 | > 1.6 | > 1.6 | > 1.6 |  |  |
| CC(C)(C)OC(=O)N1CC(CCl)c2c1cc(O)c1c2cnn1Cc1ccccc1 (stereo not given) | 8550 | 6720 | 2710 | 7520 | 18300 |  |  |  |  |  |  |  |  |
| Cc1nn(Cc2ccccc2)c2c1C13CC1CN(C(=O)OC(C)(C)C)C3=CC2=O (racemic) |  |  |  |  |  |  |  |  |  |  |  |  | 3060 |
| Cn1cc(NC(=O)c2cc(C(=O)N3CC(CCl)c4c3cc(O)c3c4cnn3Cc3ccccc3)nn2C)cc1C(=O)NCCC(=N)N (stereo not given) | 130 | 70 | 240 | 11 | 4000 |  |  |  |  |  |  |  |  |
